Active and inactive are the calls of the source. The calls are words filed in the database; no cut-off is given here.
Tests used:
Carbonic anhydrase 2 = Carbonic anhydrase 2 (Homo sapiens, UniProt P00918); test: Inhibition of cytosolic carbonic anhydrase 2 esterase activity isolated from human erythrocytes using 4-nitrophenylacetate as substrate measured over 3 mins by spectrophotometric analysis
Carbonic anhydrase 1 [1] = target: T1, Carbonic anhydrase 1 (Homo sapiens, UniProt P00915); test: Inhibition of cytosolic carbonic anhydrase 1 esterase activity isolated from human erythrocytes using 4-nitrophenylacetate as substrate measured over 3 mins by spectrophotometric analysis
Method in brief: (§1)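 Esterase activity followed at 348 nm as 4-nitrophenylacetate (3 mM stock) converts to 4-nitrophenylate, 3 min at 25 °C, in 0.05 M Tris–SO4 pH 7.4. Blank without enzyme; uninhibited control = 100%. Several inhibitor concentrations, each in triplicate; KI from activity-versus-[inhibitor] plots via Cheng–Prusoff.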
Target sequence in this assay (P00915 whole entry): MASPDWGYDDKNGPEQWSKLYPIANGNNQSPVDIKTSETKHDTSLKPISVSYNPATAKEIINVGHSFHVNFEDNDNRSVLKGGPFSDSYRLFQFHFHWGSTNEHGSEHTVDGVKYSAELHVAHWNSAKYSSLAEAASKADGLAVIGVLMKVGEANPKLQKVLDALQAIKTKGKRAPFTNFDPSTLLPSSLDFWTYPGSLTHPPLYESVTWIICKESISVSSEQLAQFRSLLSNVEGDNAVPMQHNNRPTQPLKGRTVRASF

Carbonic anhydrase 1 [2] = target: T1, Carbonic anhydrase 1; test: Competitive inhibition of cytosolic carbonic anhydrase 1 esterase activity isolated from human erythrocytes in presence of 4-nitrophenylacetate; method in brief: as §1
Target sequence in this assay (P00915 2-261 limits assumed): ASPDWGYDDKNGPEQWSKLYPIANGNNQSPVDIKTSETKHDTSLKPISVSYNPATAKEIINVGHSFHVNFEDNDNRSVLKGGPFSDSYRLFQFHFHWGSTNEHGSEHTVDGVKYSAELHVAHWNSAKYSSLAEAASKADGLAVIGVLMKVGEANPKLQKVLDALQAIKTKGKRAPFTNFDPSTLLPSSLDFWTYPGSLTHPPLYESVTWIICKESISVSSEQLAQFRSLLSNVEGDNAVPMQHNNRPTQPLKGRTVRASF

| SMILES | Ki (Carbonic anhydrase 2) | Ki (Carbonic anhydrase 1 [1]) | inhibition (Carbonic anhydrase 1 [2]) |
| --- | --- | --- | --- |
| Cc1ccc(S(=O)(=O)NCC(=O)N2CCCCC2)cc1 | 19.3 µM |  |  |
| Cc1ccc(S(=O)(=O)N[C@@H](Cc2ccccc2)C(=O)OCc2ccccc2)cc1 |  | 14.7 µM | Active |
| Cc1ccc(S(=O)(=O)NCC(=O)OCc2ccccc2)cc1 |  | 29.6 µM | Active |
| Cc1ccc(S(=O)(=O)N[C@@H](Cc2ccccc2)C(=O)N2CCCCC2)cc1 |  | 100 µM | Active |
| COC(=O)CNS(=O)(=O)c1ccc(C)cc1 | 56.4 µM | 106 µM | Active |

The next lines start with the values.

| Ki (Carbonic anhydrase 2) | Ki (Carbonic anhydrase 1 [1]) | inhibition (Carbonic anhydrase 1 [2]) | SMILES |
| --- | --- | --- | --- |
| 104 µM | 315 µM | Active | Cc1ccc(S(=O)(=O)N[C@@H](Cc2ccccc2)C(=O)O)cc1 |
| 144 µM | 120 µM | Active | Cc1ccc(S(=O)(=O)NCC(=O)O)cc1 |
|  | 63.7 µM | Active | COC(=O)[C@H](Cc1ccccc1)NS(=O)(=O)c1ccc(C)cc1 |
